Laboratory results reported in ChEMBL document CHEMBL1138650, “Inactivation of human S-adenosylhomocysteine hydrolase by covalent labeling of cysteine 195 with thionucleoside derivatives” (Bioorg Med Chem Lett, 2004).
pKi: −log10 of the molar value.

Experiments:
Adenosylhomocysteinase [1] = target: T1, Adenosylhomocysteinase (Homo sapiens, UniProt P23526); experiment: Binding affinity for human placental S-adenosyl-homocysteine hydrolase
How it was run: (§1)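 Recombinant human placental enzyme, purified to homogeneity, at 2 µM, preincubated at 37°C with inhibitor at various concentrations and times in 20 mM potassium phosphate pH 7.5, 1 mM EDTA. Ki and kinact come from a double reciprocal plot of pseudo-first-order inactivation rate versus 1/[I].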
Target sequence in this assay (P23526 whole entry): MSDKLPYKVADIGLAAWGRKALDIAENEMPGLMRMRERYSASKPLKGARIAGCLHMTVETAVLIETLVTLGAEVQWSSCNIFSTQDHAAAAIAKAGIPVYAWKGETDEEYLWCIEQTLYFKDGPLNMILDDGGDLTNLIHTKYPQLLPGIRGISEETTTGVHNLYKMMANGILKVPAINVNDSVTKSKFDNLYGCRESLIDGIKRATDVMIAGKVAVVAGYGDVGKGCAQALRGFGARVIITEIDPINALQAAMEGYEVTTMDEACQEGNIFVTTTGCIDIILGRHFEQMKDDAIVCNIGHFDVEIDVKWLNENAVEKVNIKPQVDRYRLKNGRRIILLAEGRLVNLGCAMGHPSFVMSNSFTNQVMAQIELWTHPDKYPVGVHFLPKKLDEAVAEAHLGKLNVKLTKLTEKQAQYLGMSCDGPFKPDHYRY

Adenosylhomocysteinase [2] = target: T1, Adenosylhomocysteinase; experiment: Inactivation rate constant for human placental S-adenosyl-homocysteine hydrolase; how it was run: as §1
Target sequence in this assay (P23526 2-432 limits assumed): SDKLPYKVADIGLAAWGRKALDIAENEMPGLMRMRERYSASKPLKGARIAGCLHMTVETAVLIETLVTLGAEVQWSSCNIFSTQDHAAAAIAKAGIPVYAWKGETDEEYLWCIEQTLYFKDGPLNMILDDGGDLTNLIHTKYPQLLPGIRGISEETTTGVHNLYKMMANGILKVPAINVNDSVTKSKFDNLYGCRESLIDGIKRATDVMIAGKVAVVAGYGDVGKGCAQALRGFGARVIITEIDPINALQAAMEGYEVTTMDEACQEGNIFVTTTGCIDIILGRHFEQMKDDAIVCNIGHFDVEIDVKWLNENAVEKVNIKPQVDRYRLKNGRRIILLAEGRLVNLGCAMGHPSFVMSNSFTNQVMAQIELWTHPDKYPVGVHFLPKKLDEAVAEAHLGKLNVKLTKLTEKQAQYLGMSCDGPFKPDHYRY

## Nc1ncnc2c1ncn2C1OC([C@@H]2CS2)[C@@H](O)[C@H]1O (single isomer, unassigned)
Adenosylhomocysteinase [1]
  pKi: 3.98
Adenosylhomocysteinase [2]
  Kinact: 0.1 min⁻¹

## CSSC[C@H]1OC(n2cnc3c(N)ncnc32)[C@H](O)[C@@H]1O (stereo not given in full)
Adenosylhomocysteinase [1]
  pKi: 4.72
Adenosylhomocysteinase [2]
  Kinact: 0.05 min⁻¹

## Nc1ncnc2c1ncn2C1O[C@H]([C@H]2CS2)[C@@H](O)[C@H]1O (stereo not given in full)
Adenosylhomocysteinase [1]
  pKi: 4.30
Adenosylhomocysteinase [2]
  Kinact: 0.03 min⁻¹

## Nc1ncnc2c1ncn2C1O[C@H](CS)[C@@H](O)[C@H]1O (stereo not given in full)
Adenosylhomocysteinase [1]
  pKi: 5.40
Adenosylhomocysteinase [2]
  Kinact: 0.04 min⁻¹

## Nc1ncnc2c1ncn2C1O[C@@H](CSSC[C@H]2OC(n3cnc4c(N)ncnc43)[C@H](O)[C@@H]2O)[C@H](O)[C@@H]1O (stereo not given in full)
Adenosylhomocysteinase [1]
  pKi: 4.02
Adenosylhomocysteinase [2]
  Kinact: 0.05 min⁻¹
